From ChEMBL document CHEMBL1149790, “Synthesis of some novel thiourea derivatives obtained from 5-[(4-aminophenoxy)methyl]-4-alkyl/aryl-2,4-dihydro-3H-1,2,4-triazole-3-thiones and evaluation as antiviral/anti-HIV and anti-tuberculosis agents” (Eur J Med Chem, 2008)
In brackets after ≈: the same amount, converted by molar mass.

Assays:
[1] = test system: Human immunodeficiency virus 1; assay: Antiviral activity against HIV1 3B in human MT4 cells assessed as protection against virus-induced cytopathogenicity by MTT assay; format: functional, organism-based; parameters: Activity: concentration or dose not given beside the values; conditions: for IC50: Human immunodeficiency virus 1, 3B, MT4
Outline: (§1)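 MT-4 cells at 6 × 10⁵ cells/ml infected with HIV-1 IIIB or HIV-2 ROD at 100–300 CCID50; compounds in serial five-fold dilutions, triplicate mock- and virus-infected wells. MTT viability read at 540 and 690 nm after 5 days, median OD of three wells; EC50 = 50% protection from viral cytopathic effect.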

[2] = test system: Human immunodeficiency virus 2; assay: Antiviral activity against HIV2 ROD in human MT4 cells assessed as protection against virus-induced cytopathogenicity by MTT assay; format: functional, organism-based; parameters: Activity: concentration or dose not given beside the values; conditions: for IC50: Human immunodeficiency virus 2, ROD, MT4; outline: as §1
[3] = Cytotoxicity against human MT4 cells by MTT assay; format: cell-based
Outline: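 Mock-infected MT-4 cells (6 × 10⁵ cells/ml) with serial five-fold compound dilutions in triplicate; MTT reduction read at 540 and 690 nm after 5 days, median OD of three wells; CC50 = concentration reducing OD540 of mock-infected control by 50%.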

[4] = Cytotoxicity against human HeLa cells; format: cell-based
Outline: (§2)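 Uninfected cell cultures exposed to test compounds alongside antiviral assays; minimum cytotoxic concentration (MCC) = concentration causing a microscopically detectable alteration of cell morphology.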

[5] = test system: Vesicular stomatitis virus; assay: Antiviral activity against vesicular stomatitis virus in human HeLa cells assessed as inhibition of virus-induced cytopathogenicity; format: functional
Outline: (§3)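 Confluent cell monolayers (E6SM, HEL, HeLa or Vero, per line) inoculated with 100 CCID50 virus; 1 h adsorption, residual virus removed, then incubated with compound at 400, 200, 100 … µg/ml. Cytopathicity scored once complete in untreated virus controls; MIC = concentration inhibiting virus-induced cytopathicity.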

[6] = test system: Coxsackievirus B4; assay: Antiviral activity against Coxsackie virus B4 in human HeLa cells assessed as inhibition of virus-induced cytopathogenicity; format: functional; conditions: Enterovirus B; outline: as §3
[7] = test system: Respiratory syncytial virus; assay: Antiviral activity against respiratory syncytial virus in human HeLa cells assessed as inhibition of virus-induced cytopathogenicity; format: functional; outline: as §3
[8] = Cytotoxicity against human E6SM cells; format: cell-based; conditions: E6SM cells; outline: as §2
[9] = Cytotoxicity against human HEL cells assessed as alteration of cell morphology; format: cell-based; outline: as §2
[10] = test system: Human alphaherpesvirus 1; assay: Antiviral activity against HSV1 KOS in human E6SM cells assessed as reduction of virus-induced cytopathogenicity; format: functional; conditions: Human alphaherpesvirus 1, KOS; outline: as §3
[11] = test system: Human alphaherpesvirus 1; assay: Antiviral activity against HSV1 KOS in human HEL cells assessed as reduction of virus-induced cytopathogenicity; format: functional; conditions: Human alphaherpesvirus 1, KOS; outline: as §3
[12] = test system: Human alphaherpesvirus 2; assay: Antiviral activity against HSV2 G in human E6SM cells assessed as reduction of virus-induced cytopathogenicity; format: functional; conditions: Human alphaherpesvirus 2, G; outline: as §3
[13] = test system: Human alphaherpesvirus 2; assay: Antiviral activity against HSV2 G in human HEL cells assessed as reduction of virus-induced cytopathogenicity; format: functional; conditions: Human alphaherpesvirus 2, G; outline: as §3
[14] = test system: Vesicular stomatitis virus; assay: Antiviral activity against in Vesicular stomatitis virus in human E6SM cells assessed as reduction of virus-induced cytopathogenicity; format: functional; outline: as §3
[15] = test system: Vesicular stomatitis virus; assay: Antiviral activity against in Vesicular stomatitis virus in human HEL cells assessed as reduction of virus-induced cytopathogenicity; format: functional; outline: as §3
[16] = test system: Human alphaherpesvirus 1; assay: Antiviral activity against thymidine kinase deficient and acyclovir resistant HSV1 KOS in human E6SM cells assessed as reduction of virus-induced cytopathogenicity; format: functional; conditions: Human alphaherpesvirus 1, KOS; outline: as §3
[17] = test system: Human alphaherpesvirus 1; assay: Antiviral activity against thymidine kinase deficient and acyclovir resistant HSV1 KOS in human HEL cells assessed as reduction of virus-induced cytopathogenicity; format: functional; conditions: Human alphaherpesvirus 1, KOS; outline: as §3
[18] = test system: Vero; assay: Cytotoxicity against african green monkey Vero cells; format: cell-based; conditions: chlorocebus sabaeus; outline: as §2
[19] = test system: Coxsackievirus B4; assay: Antiviral activity against Coxsackie virus B4 in african green monkey Vero cells assessed as reduction of virus-induced cytopathogenicity; format: functional; conditions: Enterovirus B; outline: as §3
[20] = test system: Punta Toro virus; assay: Antiviral activity against Punta Toro virus in african green monkey Vero cells assessed as reduction of virus-induced cytopathogenicity; format: functional; outline: as §3
[21] = test system: Human respirovirus 3; assay: Antiviral activity against Parainfluenza 3 virus in african green monkey Vero cells assessed as reduction of virus-induced cytopathogenicity; format: functional; outline: as §3
[22] = test system: Mammalian orthoreovirus 1; assay: Antiviral activity against Reo virus 1 in african green monkey Vero cells assessed as reduction of virus-induced cytopathogenicity; format: functional; outline: as §3
[23] = test system: Sindbis virus; assay: Antiviral activity against Sindbis virus in african green monkey Vero cells assessed as reduction of virus-induced cytopathogenicity; format: functional; outline: as §3
[24] = Cytotoxicity against human HEL cells assessed as reduction of cell growth; format: cell-based
Outline: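 HEL cells; CC50 = compound concentration reducing cell growth by 50%.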

Row | Structure (SMILES) | Activity [1] [%] | IC50 [1] [µg/mL] | Activity [2] [%] | IC50 [2] [µg/mL] | CC50 [3] [µg/mL] | MCC [4] [µg/mL] | MIC [5] [µg/mL] | MIC [6] [µg/mL] | MIC [7] [µg/mL] | MCC [8] [µg/mL] | MCC [9] [µg/mL] | MIC [10] [µg/mL] | MIC [11] [µg/mL] | MIC [12] [µg/mL] | MIC [13] [µg/mL] | MIC [14] [µg/mL] | MIC [15] [µg/mL] | MIC [16] [µg/mL] | MIC [17] [µg/mL] | Activity [18] | also measured
1 | C=CCNC(=S)Nc1ccc(-c2n[nH]c(=S)n2CCCCCC)cc1 | 4 | > 10.1 | 0 | > 10.1 | 10.1 (≈ 26.8 µM) | 80 | > 16 | > 16 | > 16 | 80 | 80 | > 16 | > 16 | > 16 | > 16 | > 16 | > 16 | > 16 | > 16 | >= 16 ug ml-1 | MIC [19]: > 16 µg/mL; MIC [20]: > 16 µg/mL; MIC [21]: > 16 µg/mL; MIC [22]: > 16 µg/mL; MIC [23]: > 16 µg/mL
2 | C=CCNC(=S)Nc1ccc(-c2n[nH]c(=S)n2C)cc1 | 9.5 | > 78.2 | 1 | > 78.2 | 78.2 (≈ 256 µM) | 400 | > 80 | > 80 | > 80 | 400 | 400 | 240 (≈ 786 µM) | 240 (≈ 786 µM) | 240 (≈ 786 µM) | 240 (≈ 786 µM) | > 80 | > 80 | 240 (≈ 786 µM) | 240 (≈ 786 µM) | 400 µg/mL | MIC [19]: > 80 µg/mL; MIC [20]: > 80 µg/mL; MIC [21]: > 80 µg/mL; MIC [22]: > 80 µg/mL; MIC [23]: > 80 µg/mL
3 | C=CCNC(=S)Nc1ccc(-c2n[nH]c(=S)n2CC=C)cc1 | 6.5 | > 65.4 | 0 | > 65.4 | 65.4 (≈ 197 µM) | 400 | > 80 | > 80 | > 80 | ≥ 80 | ≥ 80 | > 80 | > 80 | > 80 | > 80 | > 80 | > 80 | 240 (≈ 724 µM) | 240 (≈ 724 µM) | >= 80 ug ml-1 | MIC [19]: > 80 µg/mL; MIC [20]: > 80 µg/mL; MIC [21]: > 80 µg/mL; MIC [22]: > 80 µg/mL; MIC [23]: > 80 µg/mL
4 | C=CCNC(=S)Nc1ccc(-c2nnc(SCc3ccc(Cl)cc3Cl)n2-c2ccccc2)cc1 | 1.5 | > 65.3 | 0 | > 65.3 | 65.3 (≈ 124 µM) | 80 | > 16 | > 16 | > 16 | ≥ 16 | ≥ 16 | > 16 | > 16 | > 16 | > 16 | > 16 | > 16 | > 16 | > 16 | >= 16 ug ml-1 | MIC [19]: > 16 µg/mL; MIC [20]: > 16 µg/mL; MIC [21]: > 16 µg/mL; MIC [22]: > 16 µg/mL; MIC [23]: > 16 µg/mL
5 | Nc1nc2c(ncn2COCCO)c(=O)[nH]1 [ACYCLOVIR] | – | – | – | – | – | – | – | – | – | > 400 | > 400 | 0.384 (≈ 1.71 µM) | 0.384 (≈ 1.71 µM) | 0.384 (≈ 1.71 µM) | 0.384 (≈ 1.71 µM) | > 400 | > 400 | 48 (≈ 213 µM) | 48 (≈ 213 µM) | – | CC50 [24]: 200 µg/mL (≈ 888 µM)
6 | CNC(=S)Nc1ccc(-c2nnc(SCc3ccccc3)n2C)cc1 | 2.5 | > 75.4 | 6 | > 75.4 | 75.4 (≈ 204 µM) | 80 | > 16 | > 16 | > 16 | ≥ 16 | ≥ 16 | > 16 | > 16 | > 16 | > 16 | > 16 | > 16 | > 16 | > 16 | 80 µg/mL | MIC [19]: > 16 µg/mL; MIC [20]: > 16 µg/mL; MIC [21]: > 16 µg/mL; MIC [22]: > 16 µg/mL; MIC [23]: > 16 µg/mL
